# The list is not random: actives were taken first. Their share in the collection is about 0.89%.
# Arrestin-AP2 inh = inhibitors of beta-arrestin/AP2 binding, primary screen, biochemical, GPCR trafficking, flow cytometry; 0.31% of 340,000 active; inhibition, % at 10 µM; AID 504490, 2011; FITC-arrestin peptide / GST-AP2 beads; AP2 beta2 appendage carries R879A mutation;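 active = inhibition above a set limit, near 3 SD of compounds lacking own fluorescence, cut at about 54% in these data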;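 also: plate controls were DMSO wells for no effect and 5 µM unlabelled arrestin peptide for full effect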
#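 system = GST-tagged AP2 beta2-adaptin appendage (R879A) on 4 µm glutathione beads | reagent = FITC-labelled arrestin peptide probe, 50 nM final | schedule = compound with beads 12 min RT, then probe 1 h RT | signal = HyperCyt-sampled flow cytometry, FL1 channel, ex 488/em 535 nm | read-out = percent response from loss of bead-bound FITC fluorescence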
# ABCB6 inh MLPCN = ABCB6 transporter inhibitors, primary screen, K562-ABCB6 cells, flow cytometry, MLPCN library. K562-ABCB6 porphyrin accumulation, 1 h; hits give low values. fluorescence ratio to DMSO, % at 10 µM. ATP-binding cassette sub-family B member 6 (Homo sapiens), Q9NP58. 0.19% of 360,000 active;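 active = fluorescence ratio to DMSO below 75%, the collection mean minus 3 SD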;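 also: signal is porphyrin accumulated inside mitochondria; 100% equals median channel fluorescence of DMSO control wells; lower ratio means ABCB6 inhibition with less porphyrin fluorescence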
# iPSC survival up = enhancers of single-cell hiPSC survival, primary screen, ATPlite luminescence | 0.044% of 360,000 active | 100% = ROCK inhibitor wells, 0% = DMSO | survival enhancement, % at 20 µM; in the data active = survival enhancement above about 18%;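 also: cells exposed to compounds for 16 hours before the ATP read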
# PG9 Ab binder = binders of HIV-1 gp120 antibody PG9, primary screen, biochemical, TR-FRET. AID 624416, 2012. TR-FRET gp120-PG9 antibody binding. HIV-1 gp120 / PG9 antibody interaction. 0.43% of 360,000 active. inhibition, % at 6.7 µM; in the data active = inhibition above about 8.5%
# ABCB6 blocker 1 = ABCB6 transporter inhibitors, confirmation, K562-ABCB6 cells, flow cytometry, cherry pick 1 | shares compounds with ABCB6 inh MLPCN | K562-ABCB6 porphyrin accumulation, 1 h; hits give low values | ratio response (% of DMSO), % at 10 µM | 700 tested, under 10 active;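 active = repeat-averaged ratio response below 75% of DMSO, the collection mean minus 3 SD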;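 also: median porphyrin fluorescence at 575 nm with 488 nm excitation from mitochondria; lower ratio means less porphyrin signal so ABCB6 inhibition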
# Active calls of the source: *; . = no result shown.
SMILES,Arrestin-AP2 inh,ABCB6 inh MLPCN,iPSC survival up,PG9 Ab binder,ABCB6 blocker 1
O=[N+]([O-])c1cccc(COc2ncnc3cc([N+](=O)[O-])ccc23)c1,-13,10*,0,-1,96
O=C(O)c1cc(S(=O)(=O)N2CCOCC2)ccc1N1CCCCC1,5,96,-3,-2,.
Cc1sc2ncnc(N3CCN(S(=O)(=O)c4ccc(C(C)(C)C)cc4)CC3)c2c1C,14,84,-2,-2,.
COc1ccccc1CCn1cnc(-c2ccc(OC)c(OC)c2)c1CC(C)C,.,.,.,1,.
Cc1ccc(C(=O)C2=C(O)C(=O)N(Cc3cccnc3)C2c2ccc(N(C)C)cc2)o1 (stereo not given),2,93,0,1,.
CCN(CC)C(=O)Cn1cnc2sc(C(=O)Nc3cc(OC)c(OC)c(OC)c3)c(C)c2c1=O,11,97,1,1,102
O=S1(=O)N[C@@H](Cc2ccccc2)COc2cc(NC3CC3)ccc21,.,.,.,0,.
COc1ccc(S(=O)(=O)NC(=O)C2(C)CCN2C(=O)Cc2ccccc2Cl)cc1 (stereo not given),.,95,1,-1,102
COc1ccc(OC)c(S(=O)(=O)N2CCC(C(=O)NCc3ccccn3)CC2)c1,28,73*,0,-2,96
COC(=O)CSc1nc(N)c(C#N)c(-c2ccc(O)cc2)c1C#N,14,94,1,-1,.
COC(=O)C1=C(C)N(Cc2ccccc2C(F)(F)F)C(=NCc2ccccc2C(F)(F)F)NC1c1cccc(C(F)(F)F)c1 (stereo not given),.,.,.,-1,.
CN1C(=O)[C@@]2(C3=C(CCCC3=O)OC3=C2C(=O)CC(C)(C)C3)c2ccccc21,.,.,.,0,.
Cc1nn(C(C)(C)C)c(OC(=O)c2cccs2)c1S(=O)(=O)c1ccccc1,5,74*,1,1,101
COC(=O)C1=C(C)N(Cc2ccccc2C(F)(F)F)C(=NCc2ccccc2C(F)(F)F)NC1c1ccc(Cl)cc1 (stereo not given),.,.,.,1,.
CCN(C(=O)CSc1cc(-c2ccccc2)c2ccc(OC)cc2n1)C1CCS(=O)(=O)C1 (stereo not given),-12,99,-1,2,.
COc1ccc(S(=O)(=O)N2CCC(C)CC2)cc1OC,-6,99,0,-1,.
CCc1ccc(CCC(=O)Nc2sc(C)c(C)c2C(=O)OC)o1,-5,69*,2,0,97
C#CCOc1ccccc1CNC1CCN(Cc2ccccc2)CC1,0,57*,0,-1,98
CCOc1cc(C(=O)OCC(=O)c2c(N)n(C)c(=O)n(C)c2=O)cc(OCC)c1OCC,-3,104,-2,-3,.
CCOc1ncccc1C(=O)Nc1cc(S(=O)(=O)N2CCCCC2)ccc1Cl,-5,94,0,1,.
CC(C)(C(=O)N1CCC1(C)C(=O)NS(=O)(=O)c1cccc(Cl)c1)c1ccccc1 (stereo not given),.,98,-3,0,101
CCN(C(=O)COC(=O)c1ccc(Cl)cc1N)C1CCCCC1,4,101,0,2,.
COc1ccc(C)cc1NC(=O)COCC(=O)O,1,69*,-1,1,101
CC12CCC(C(=O)N(CCCN3CCN(Cc4ccccc4)CC3)C1=O)C2(C)C (stereo not given),10,100,5,0,.
CCCCCCCCN1C(=O)[C@@H](CC(=O)NCCC(C)C)C[C@@]2(C(=O)OC)C1=C[C@H](C(C)(C)C)O[C@@H]2C,.,.,.,0,.
SMILES,Arrestin-AP2 inh,ABCB6 inh MLPCN,iPSC survival up,PG9 Ab binder,ABCB6 blocker 1
COc1ccccc1C(=O)Nc1c(C(=O)N(CCN(C)C)Cc2ccco2)oc2ccccc12,3,102,1,-1,.
COc1cccc2cc(C(=O)C3=C(O)C(=O)N(CCN4CCOCC4)C3c3ccc(Cl)cc3)oc12 (stereo not given),-7,99,-1,1,.
CC(C)C[C@H](NC(=O)C1CC1)C(=O)N1CCC[C@H]1C(=O)NCc1ccccc1,.,.,.,-2,.
COC(=O)C1=C(C)N(Cc2ccccc2C(F)(F)F)C(=NCc2ccc(C(F)(F)F)cc2)NC1c1ccccc1 (stereo not given),.,.,.,-1,.
CN1CCCCC(NC(=O)C23CC4CC(CC(C4)C2)C3)C1=O (stereo not given),.,.,.,1,.
COC(=O)C1=C(C)N(Cc2ccc(C(F)(F)F)cc2)C(=NCc2ccccc2)NC1c1ccc(C(F)(F)F)cc1 (stereo not given),.,.,.,0,.
CC(C)(C)c1ccc(CC(=O)N2CCC2(C)C(=O)NS(=O)(=O)c2ccccc2Cl)cc1 (stereo not given),.,99,5,-1,98
O=C(C(=O)N1CCC(CNC(=O)c2cccs2)CC1)c1cc2ccccc2o1,.,.,.,-3,.
CC(C)(C)S(=O)(=O)N1C[C@@H]2CC(=O)C(CCO)=C2[C@H]1CCO,.,.,.,0,.
COc1ccc(CCNC(=O)Cn2c(=O)n(-c3ccc(F)cc3F)c(=O)c3sccc32)cc1OC,7,98,0,0,.
Cn1c(N)c(C(=O)COC(=O)CNC(=O)c2ccccc2)c(=O)n(C)c1=O,-9,104,8,-1,.
OCCOCCn1c(CCNc2nc(-c3ccc(F)cc3)cs2)nc2cc(C(F)(F)F)ccc21,2,73*,-2,-1,100
COc1ccc(NC(=O)CN2CCCCCC2)cc1OC,-8,73*,0,0,100
O=C(CSc1nnc(-c2ccccc2F)n1C1CCCCC1)N1CCCC1,19,95,1,2,.
O=C1C(C=Nc2ccccc2O)=C(O)c2ccccc21,7,98,-1,-2,.
COc1cc(NC(=O)c2ccc(OC)c([N+](=O)[O-])c2)ccc1NC(=O)c1ccco1,18,95,-1,-2,.
COc1cc(-c2cc3nc(NCCc4ccc(S(N)(=O)=O)cc4)ccn3n2)cc(OC)c1OC,.,60*,-3,-1,100
Cc1[nH]c2ccccc2c1CC(=O)Nc1ccc(Nc2cccnc2)c(-c2ccc(Oc3ccccc3)cc2)c1,.,.,.,1,.
Cc1ccccc1NC(=O)/C(=C/c1ccco1)c1ccccc1,-4,92,3,-1,.
